Data reported in ChEMBL document CHEMBL4177671, “Selenium-containing analogues of WC-9 are extremely potent inhibitors of Trypanosoma cruzi proliferation” (Bioorg Med Chem, 2017).

What was measured:
[1] = Selectivity index, ratio of ED50 for African green monkey Vero cells to ED50 for Trypanosoma cruzi; assay type: toxicity; conditions: Vero cells versus Trypanosoma cruzi, read-out: Ratio ED50
In short: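 Calculated as ED50 for Vero cytotoxicity divided by ED50 for the parasite.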

[2] = Cytotoxicity against African green monkey Vero cells after 3 to 4 days by Alamar Blue dye-based spectrophotometric method; assay type: cell-based; conditions: chlorocebus sabaeus, read-out: ED50 (the source's name)
In short: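 Vero cell cytotoxicity was measured by Alamar Blue assay following a previously described method.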

Trypanosoma cruzi = experiment: Antitrypanosomal activity against tdTomato red labeled trypomastigote stage of Trypanosoma cruzi infected in gamma-irradiated African green monkey Vero cells after 3 days by fluorescence assay; assay type: functional; conditions: light or radiation study, 72 h, read-out: ED50 (the source's name)
In short: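 Vero cells, gamma-irradiated at 2,000 Rads, were seeded at 3.4×10^4 per well in RPMI with 10% FBS and incubated overnight at 35 °C, 7% CO2. They were infected with 3.4×10^5 CL-strain tdTomato trypomastigotes per well for 5 h, then washed. Serial dilutions of 1.56–25 μM were run in quadruplicate, with benznidazole at 0.39–6.25 μM. Fluorescence was read at day 3. ED50 was obtained by non-linear regression.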

Toxoplasma gondii = experiment: Antiparasitic activity against tachyzoite stage of Toxoplasma gondii expressing red fluorescent protein infected in gamma-irradiated African green monkey Vero cells by fluorescence assay; assay type: functional; conditions: light or radiation study, read-out: ED50 (the source's name)
In short: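 Tachyzoites expressing red fluorescent protein, assayed per an earlier method with published modifications. Plates were read with lids on, bottom read, excitation 544 nm and emission 590 nm. Values are the mean of one experiment carried out in triplicate.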

Structure (SMILES) | selectivity ratio [1] | CC50 [2] | EC50 (Trypanosoma cruzi) | EC50 (Toxoplasma gondii)
N#C[Se]CCOc1ccc(Oc2cccc(F)c2)cc1 | 1800 | 153 µM | 85 nM | –
N#CSCC1Cc2cc(Oc3ccccc3)ccc2O1 (stereo not drawn) | > 10.4 | > 62.5 µM | 5990 nM | > 10 µM
O=[N+]([O-])c1ccc(Oc2cccc(Br)c2)cc1 | – | – | > 100000 nM | –
N#CSCCOc1cccc(Sc2ccccc2)c1 | – | > 50 µM | > 10000 nM | 3.58 µM
N#C[Se]CCOc1cccc(Oc2ccc(Cl)cc2)c1 | > 1100 | > 125 µM | 114 nM | –
N#C[Se]CCOc1ccc(I)cc1 | – | > 50 µM | > 10000 nM | –
N#C[Se]CC1Cc2ccc(Oc3ccccc3)cc2O1 (racemic) | > 1040 | > 125 µM | 120 nM | –
O=C(Cn1ccnc1[N+](=O)[O-])NCc1ccccc1 [BENZNIDAZOLE] | – | – | 1500 nM | –
N#CSCCOc1ccc(Oc2ccccc2)cc1 | – | 82.6 µM | 5000 nM | 4.8 µM
N#CSCc1cc2cc(Oc3ccccc3)ccc2o1 | – | – | 5190 nM | –
NC(=O)OCCOc1ccc(Oc2ccccc2)cc1 | – | – | > 10000 nM | –
N#C[Se]CC1Cc2c(Oc3ccccc3)cccc2O1 (racemic) | > 307 | > 125 µM | 407 nM | –
N#C[Se]CCOc1cccc(Oc2ccc(F)cc2)c1 | > 1260 | > 125 µM | 99 nM | –
N#C[Se]CCOc1ccc(Cl)cc1Cl | > 45.3 | > 62.5 µM | 1380 nM | –
N#C[Se]CCOc1cccc(Oc2ccccc2F)c1 | 1110 | 140 µM | 126 nM | –
N#C[Se]CCOc1cccc(Oc2ccccc2)c1 | > 1760 | > 150 µM | 85 nM | 2.87 µM
O=P(O)(O)C(CNCCOc1ccccc1)P(=O)(O)O | – | – | 5690 nM | –
N#C[Se]CCOc1cccc(I)c1 | > 11.5 | > 62.5 µM | 5440 nM | –
N#C[Se]CCOc1ccc(Oc2ccccc2)cc1 | > 917 | > 100 µM | 109 nM | 3.7 µM
N#C[Se]CCOc1ccc(Oc2ccc(F)cc2)cc1 | – | 122 µM | 271 nM | –
N#C[Se]CC1Cc2cc(Oc3ccccc3)ccc2O1 (racemic) | > 1500 | > 125 µM | 83 nM | –
CCOP(=O)(OCC)C(CNCCOc1ccccc1)P(=O)(OCC)OCC | – | – | 5380 nM | –
N#COCCOc1ccc(Oc2ccccc2)cc1 | – | – | > 10000 nM | –
N#C[Se]CCOc1cccc(Oc2cccc(F)c2)c1 | > 833 | > 62.5 µM | 75 nM | –
N#CSCCOc1ccc(Sc2ccccc2)cc1 | > 10.9 | > 62.5 µM | 5730 nM | 4.58 µM
